In experiment [1] the test system is CNS carcinoma cell. Put plainly: Cytotoxicity against human CNS cancer cells after 48 hrs by SRB assay. In kind it is functional. The following applies: for CC50: read-out: LC50 (the source's name). An outline of the steps: (§1)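 NCI-60 screen: single-dose pass at 10^-5 M, then a five-concentration assay from 10^-9 to 10^-4 M (highest 100 μM). Exposure was 48 h under standard NCI protocols. GI50, TGI and LC50 were derived per cell line and averaged by subpanel. Repeated tests are the mean of two experiments.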

Experiment [2] relates to Breast carcinoma cell. Description: Cytotoxicity against human breast cancer cells after 48 hrs by SRB assay. In kind it is functional. An outline of the steps:
as §1
Background: In SRB staining, fixed cells bind dye roughly in proportion to their protein.

A short description of experiment [3]: Cytotoxicity against human COLON cells after 48 hrs by SRB assay. In kind it is functional. The following applies: for CC50: read-out: LC50 (the source's name). An outline of the steps: as §1
For experiment [4], the system named is Renal cancer cell line. Put plainly: Cytotoxicity against human renal cancer cells after 48 hrs by SRB assay. In kind it is functional. The gist of the method: as §1
Experiment [5] relates to NSCLC. Description: Cytotoxicity against human NSCLC cells after 48 hrs by SRB assay. It counts as functional. An outline of the steps: as §1
Experiment [6] concerns Melanoma cell line. Description: Cytotoxicity against human melanoma cells after 48 hrs by SRB assay. In kind it is functional. Particulars: for CC50: read-out: LC50 (the source's name). An outline of the steps: as §1
Experiment [7] has as its system Leukemia cell. Description: Cytotoxicity against human leukemia cells after 48 hrs by SRB assay. In kind it is functional. An outline of the steps:
as §1

Experiment [8] deals with Ovarian carcinoma cell. Put plainly: Cytotoxicity against human ovarian cancer cells after 48 hrs by SRB assay. In kind it is functional. An outline of the steps:
as §1

The subject of experiment [9] is Prostatic carcinoma cell. Description: Cytotoxicity against human prostate cancer cells after 48 hrs by SRB assay. In kind it is functional. The gist of the method: as §1
Experiment [10] has as its target T1, Tubulin (Bos taurus) (UniProt Q6B856+Q862L2+Q862F3). Description: Inhibition of [3H]colchicine binding to bovine brain tubulin at 50 uM after 20 mins relative to control. An outline of the steps: (§2)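 Reaction mixtures held 1 μM tubulin, 5 μM [³H]colchicine and test compound at 5 or 50 μM. Read-out was percent inhibition of colchicine binding.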
Experiment [11] has as its target T1, Tubulin (Bos taurus). Put plainly: Inhibition of [3H]colchicine binding to bovine brain tubulin at 5 uM after 20 mins relative to control. The gist of the method: as §2

By GI50 is commonly meant the concentration at which growth is held to half of that of the control. A high value points to lower sensitivity of the cells. For orientation: TGI means the concentration giving total growth inhibition. A word on the LC50: it is the concentration that kills 50% of the test population. Consider `COc1cc2c(c(OC)c1OC)/C(=C\c1c(OC)nc3sc(C)cn13)C(=O)N2`, for which the GI50 in experiment [1] is 7.79 µM; in experiment [2], 5.37 µM; in [3], 6.89 µM; in experiment [4], 9.36 µM; in experiment [5] it was 9.26 µM; in experiment [6], 7.86 µM. Further, the figures for the GI50 in experiment [7], in experiment [8] and in [9] were 5.73 µM, 13.8 µM and 11.3 µM, respectively. For the same compound, the TGI stood at 33.6 µM in experiment [1]; 29.2 µM in experiment [2]; 69.9 µM in [3]; 45 µM in [4]; 58.8 µM in experiment [5]; 65.7 µM in experiment [6]. For the same compound, the TGI in [8] is 63.2 µM. The CC50 came out at 81.4 µM in experiment [1], 97.2 µM in experiment [3] and 95.6 µM in experiment [6]. This compound also registered an LC50 (concentration killing 50% of cells) in [2] of 99.3 µM. In addition, the LC50 (50% lethal concentration) worked out at 98.2 µM in experiment [4] and 93 µM in experiment [8]. The LC50 in experiment [5] turned out to be 99.4 µM.

For `COc1ccc2c(c1)/C(=C/c1c(-c3ccncc3)nc3sccn13)C(=O)N2C`, the GI50 in [1] came out at 0.38 µM; in experiment [2] it was 0.44 µM; in [3], 0.34 µM; in [4], 0.5 µM; in experiment [5] it was 0.55 µM; in [6], 5.97 µM. For the same compound, the GI50 in [7] is 0.35 µM; in experiment [8], 1.14 µM; in experiment [9] it was 0.39 µM. Besides, the TGI in experiment [1] was determined as 63.1 µM; in [2] it was 80.1 µM; in [3], 78.8 µM; in experiment [4], 65.5 µM; in [5], 82.4 µM; in experiment [6], 85.3 µM. Besides, the TGI in experiment [7] is 81.8 µM; in [8] it was 62.4 µM; in experiment [9], 68.8 µM. The CC50 in [3] was found to be 93 µM. In addition, in experiment [7], the LC50 is 96.1 µM. This compound came in with an LC50 (50% lethal concentration) in experiment [8] of 93.2 µM.

As for `COc1nc2sc(C)cn2c1C=C1C(=O)N(C)c2ccccc21`, the GI50 in experiment [1] worked out at 9.82 µM; in [2], 4.82 µM; in experiment [3], 4.05 µM; in experiment [4] it was 13.1 µM; in experiment [5] it was 9.5 µM; in [6] it was 8.08 µM. For the same compound, the GI50 in [7] is 4.35 µM; in experiment [8], 10.5 µM; in experiment [9], 12.6 µM. The TGI in [1] came to 42.4 µM; in experiment [2], 58.2 µM; in experiment [3], 36.3 µM; in experiment [4] it was 70.5 µM; in [5] it was 73.2 µM; in experiment [6], 34.2 µM. The TGI in experiment [7] amounted to 74.2 µM; in experiment [8], 67 µM; in experiment [9] it was 66.7 µM. In addition, the results for the CC50 in experiment [1], in experiment [3] and in experiment [6] were 97.3 µM, 91.1 µM and 93.4 µM, respectively. Also, in [5], the median lethal concentration (LC50) was found to be 95.1 µM. Besides, the LC50 (50% lethal concentration) in experiment [8] worked out at 92.8 µM.

Turning to `COc1cc2c(cc1C)NC(=O)/C2=C/c1c(OC)nc2sc(C)cn12`, the GI50 in experiment [1] was determined as 5.7 µM; in experiment [2], 4.57 µM; in experiment [3], 42.9 µM; in [4] it was 5.81 µM; in [5], 5.25 µM; in experiment [6], 31.5 µM. Moreover, the GI50 worked out at 7.22 µM in experiment [8] and 18.8 µM in experiment [9]. Also, the TGI in experiment [1] came out at 20.4 µM; in experiment [2], 50.9 µM; in experiment [3], 91.7 µM; in [4], 58.9 µM; in experiment [5], 74.9 µM; in [6], 91.7 µM. This compound also showed a TGI in [8] of 47.1 µM. Moreover, the CC50 in [1] is 68.3 µM. For the same compound, in experiment [2], the LC50 (concentration killing 50% of cells) is 91.4 µM. Also, the values for the LC50 (50% lethal concentration) in experiment [4] and in experiment [8] were 90.6 µM and 91.4 µM, respectively. The LC50 in [5] worked out at 98 µM.

As for `COc1nc2sc(C)cn2c1/C=C1/C(=O)Nc2ccc(O)cc21`, the GI50 was determined as 4.76 µM in experiment [1]; 4.57 µM in experiment [2]; 4.79 µM in [3]; 6.58 µM in experiment [4]; 7.54 µM in [5]; 4.88 µM in [6]. The GI50 in experiment [7] was found to be 3.32 µM; in experiment [8], 12.8 µM; in [9], 7.59 µM. The concentration for total growth inhibition (TGI) in [1] amounted to 64 µM; in [2] it was 66.2 µM; in experiment [3] it was 78.2 µM; in experiment [4] it was 79.4 µM; in [5], 72 µM; in experiment [6], 38.6 µM. The TGI was determined as 61.7 µM in experiment [7], 63.5 µM in [8] and 96.2 µM in experiment [9]. Besides, the CC50 was 98.2 µM in [3] and 94 µM in experiment [6].

For `O=C1Nc2ccc(O)cc2/C1=C/c1c(-c2ccncc2)nc2sccn12`, the GI50 in [1] was 4.46 µM; in [2], 4.43 µM; in experiment [3], 7.5 µM; in experiment [4] it was 43 µM; in experiment [5], 21.2 µM; in [6], 15.8 µM. Besides, the values for the GI50 in experiment [7], in [8] and in [9] were 10.1 µM, 33.8 µM and 15 µM, respectively. Moreover, the TGI in [1] turned out to be 80.4 µM; in [2] it was 84.2 µM; in [3], 93 µM; in [4], 90.1 µM; in [5] it was 76.8 µM; in experiment [6], 89.4 µM. Also, the figures for the TGI in experiment [7] and in experiment [8] were 67.6 µM and 86.2 µM, respectively. Besides, the CC50 in experiment [6] is 99.1 µM.

As for `COc1nc2sc(C)cn2c1/C=C1/C(=O)Nc2c1ccc1ccccc21`, the GI50 in experiment [1] came to 0.42 µM; in experiment [2], 0.79 µM; in experiment [3], 0.37 µM; in experiment [4], 1.06 µM; in experiment [5], 2.82 µM; in experiment [6], 0.52 µM. In addition, the 50% growth inhibitory concentration (GI50) in [7] was 0.34 µM; in [8], 0.62 µM; in experiment [9], 0.3 µM. Also, the TGI in [1] is 38.6 µM; in experiment [2], 51.3 µM; in experiment [3] it was 34.6 µM; in experiment [4], 38.3 µM; in [5] it was 45.3 µM; in experiment [6], 43.3 µM. For the same compound, the TGI turned out to be 84.8 µM in experiment [7], 35.3 µM in experiment [8] and 35.2 µM in [9]. Further, the CC50 in experiment [1] turned out to be 82.9 µM; in experiment [3], 71.1 µM; in experiment [6], 95 µM; in [9] (read-out: LC50 (the source's name)), 75.9 µM. The LC50 (50% lethal concentration) in experiment [4] was 89.6 µM; in [8], 91.2 µM. In addition, in experiment [5], the LC50 amounted to 91.4 µM.

For `COc1ccc2c(c1)/C(=C\c1c(OC)nc3sc(C)cn13)C(=O)N2`, the GI50 in experiment [1] is 0.43 µM; in experiment [2], 0.87 µM; in experiment [3] it was 0.32 µM; in experiment [4], 0.65 µM; in [5], 1.49 µM; in experiment [6] it was 3.46 µM. Besides, the figures for the GI50 in experiment [7], in experiment [8] and in [9] were 0.43 µM, 1.32 µM and 0.38 µM, respectively. Also, the TGI is 33.6 µM in [1]; 61.3 µM in [2]; 35.7 µM in experiment [3]; 61.8 µM in [4]; 58.6 µM in experiment [5]; 67.7 µM in experiment [6]. For the same compound, the TGI in experiment [8] stood at 42.6 µM; in [9] it was 52.8 µM. Besides, the figures for the CC50 in experiment [1] and in experiment [3] were 85.4 µM and 79.2 µM, respectively. The compound further showed an LC50 in experiment [5] of 88.9 µM. In experiment [8], this compound returned an LC50 (50% lethal concentration) of 87.6 µM.

`O=C1Nc2ccccc2C1=Cc1c(-c2ccncc2)nc2sccn12`: the GI50 was 1.6 µM in experiment [1]; 5.42 µM in experiment [2]; 0.68 µM in experiment [3]; 14.9 µM in experiment [4]; 8.97 µM in experiment [5]; 3.27 µM in experiment [6]. The GI50 stood at 2.65 µM in experiment [7], 2.34 µM in [8] and 1.1 µM in experiment [9]. Also, the TGI in experiment [1] came to 49.7 µM; in experiment [2], 67.3 µM; in experiment [3], 63.4 µM; in [4] it was 73.2 µM; in experiment [5], 82.4 µM; in [6] it was 78.3 µM. Further, the values for the TGI in [7] and in experiment [8] were 92 µM and 61.3 µM, respectively. Further, the CC50 is 95 µM in [1], 94.3 µM in [3] and 92.2 µM in experiment [6]. For the same compound, the LC50 (50% lethal concentration) in experiment [4] came out at 92.4 µM; in [8] it was 91.8 µM.

The inhibition is the relative decrease from the control value, in per cent. In the case of `Cc1nc2sccn2c1-c1nc2sccn2c1C=C1C(=O)Nc2cc(Cl)ccc21`, the inhibition in experiment [10] is 28%; in experiment [11], 15%.

The values above are taken from ChEMBL document CHEMBL4316599, “Synthesis, in vitro and in vivo biological evaluation of substituted 3-(5-imidazo[2,1-b]thiazolylmethylene)-2-indolinones as new potent anticancer agents” (Eur J Med Chem, 2019).
